Assay results from different studies.
Lines come from different studies, so protocols differ.
Target: Serine/threonine-protein kinase 4 (STK4, Homo sapiens, UniProt Q13043)
Residues used in one study (Q13043 1-487): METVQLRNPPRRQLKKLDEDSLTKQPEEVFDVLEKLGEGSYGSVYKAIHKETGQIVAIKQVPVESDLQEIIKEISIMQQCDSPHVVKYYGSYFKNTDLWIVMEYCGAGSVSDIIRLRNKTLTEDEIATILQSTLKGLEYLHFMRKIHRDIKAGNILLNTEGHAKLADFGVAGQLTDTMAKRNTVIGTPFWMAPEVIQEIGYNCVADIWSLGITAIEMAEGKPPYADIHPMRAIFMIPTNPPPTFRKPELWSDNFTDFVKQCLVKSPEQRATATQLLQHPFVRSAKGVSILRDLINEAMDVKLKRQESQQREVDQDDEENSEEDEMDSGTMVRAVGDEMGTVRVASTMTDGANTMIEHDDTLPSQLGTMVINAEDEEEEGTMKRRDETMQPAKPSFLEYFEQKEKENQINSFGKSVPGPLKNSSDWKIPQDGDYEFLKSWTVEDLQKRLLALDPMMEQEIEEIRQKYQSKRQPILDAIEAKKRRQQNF

| Compound | read-out | mode | method | concentration | endpoint | value |
| --- | --- | --- | --- | --- | --- | --- |
| Cn1c2c(Cl)c(Cl)ccc2c2cn[nH]c(=O)c21 | thermal stability | – | DSF | 10 µM | ΔTm | 0.4 °C |
| Cc1c(NC(=O)c2cc(C(N)=O)nc3cc(F)ccc23)c(C(F)(F)F)nn1Cc1ccc(C(C)(C)C)cc1 | cell-free assay | – | competition with immobilised ligand | 1 µM | remaining binding | 95% |
| Cc1ccc(Nc2nccc(N(C)c3ccc4c(C)n(C)nc4c3)n2)cc1S(N)(=O)=O | enzyme activity | inhibitor | – | 10 µM | inhibition | 3% |
| O=C1NC(=O)c2cc(Nc3ccc(F)cc3)c(Nc3ccc(F)cc3)cc21 | cell-free assay | – | – | 0.5 µM | remaining signal | 101% |
| CN1CC(Oc2cnc(C#N)cc2-c2ccn3nc(NC(=O)C4CC4)cc3c2)C1 | enzyme activity | inhibitor | – | 1 µM | inhibition | -5% |
| Cc1sc(C(=O)NC2COC2)cc1-n1cc(NC(=O)Nc2c(F)cccc2Cl)cn1 | enzyme activity | inhibitor | – | 10 µM | remaining activity | 107% |
| Nc1ncnc2occ(-c3ccc(NC(=O)Nc4cc(C(F)(F)F)ccc4F)cc3)c12 | cell-free assay | inhibitor | – | 20 µM | remaining signal | 2.1% |
| CN(c1nccc(-c2cnn3ncccc23)n1)C1CC1 | cell-free assay | – | – | 1 µM | remaining signal | 99% |
| CCCS(=O)(=O)Nc1ccc(F)c(C(=O)c2c[nH]c3ncc(-c4ccc(Cl)cc4)cc23)c1F | enzyme activity | inhibitor | – | 1 µM | inhibition | < 20% |
| Cc1nc(C2CCN(C(=O)c3ccc(OC(F)(F)F)cc3N)CC2)c2ncc(N3CCN(C)CC3)cc2n1 | cell-free assay | – | competition with immobilised ligand | 1 µM | remaining binding | 85% |
| COc1cccc2c(NCc3ccccc3)nc(-n3c(N)nc4ccccc43)nc12 | target engagement in cells | inhibitor | chemoproteomics | 20 mM | inhibition | 6.2% |
| Nc1cnc(N2CCc3cc(S(=O)(=O)Nc4c(F)cc(Cl)cc4F)cc(N4CCCC4=O)c32)nc1 | cell-free assay | – | competition with immobilised ligand | 1 µM | remaining binding | 100% |
| COc1cc(Cl)c(C(=O)N[C@@H](CN[C@H]2CC[C@@H](N)CC2)Cc2ccc(C#N)cc2)cc1-c1ccc(CN[C@H](C)c2ccc(C)cc2)o1 | enzyme activity | inhibitor | – | 1 µM | remaining activity | 102% |
| N#CCCc1ccc2c(c1)-c1[nH]c3ccc([N+](=O)[O-])cc3c1CC(=O)N2 | cell-free assay | – | – | 0.5 µM | remaining signal | 30.9% |
| O=C(Nc1ccc(Oc2ccc(F)cc2)cc1)N1CCc2ncccc2[C@H]1c1ccc(F)cc1 | cell-free assay | – | competition with immobilised ligand | 1 µM | remaining binding | 99% |
| Cc1ccc(C(=O)Nc2ccc(CN3CCN(C)CC3)c(C(F)(F)F)c2)cc1C#Cc1cnc2cccnn12 | enzyme activity | inhibitor | – | 23.5 nM | remaining activity | 100% |
| C[C@@H]1CCN(C(=O)CC#N)C[C@@H]1N(C)c1ncnc2[nH]ccc12 | cell-free assay | inhibitor | – | 0.5 µM | remaining signal | 95.5% |
| Cn1c2c(Cl)c(Cl)ccc2c2cc(N)[nH]c(=O)c21 | thermal stability | – | DSF | 10 µM | ΔTm | 1.5 °C |
| CNC(=O)c1cc(Oc2ccc(NC(=O)Nc3ccc(Cl)c(C(F)(F)F)c3)cc2)ccn1 | enzyme activity | inhibitor | – | 0.3 µM | inhibition | -7% |
| C[C@H](c1ccc(F)cc1)N(Cc1cccc(C(=O)O)c1)C(=O)c1cnc2ccccc2c1 | cell-free assay | – | competition with immobilised ligand | 1 µM | remaining binding | 92% |
| Cn1c2c(c3ccc(Cl)c(Cl)c31)C(C#N)C1(CCOCC1)NC2=O (centres unmarked) | thermal stability | – | DSF | 10 µM | ΔTm | -0.4 °C |
| Cc1cc(-n2nc(Cc3cc(F)cc(C(F)(F)F)c3)nc2C)ccc1C(N)=O | cell-free assay | – | competition with immobilised ligand | 1 µM | remaining binding | 100% |
| COc1cc2ncnc(Nc3ccc(Oc4ccccc4)c(C)c3C)c2cc1OC | enzyme activity | inhibitor | – | 1 µM | inhibition | -7% |
| O=C(Nc1cnn(-c2csc(C(=O)NC3COC3)c2)c1)Nc1c(F)cccc1Cl | enzyme activity | inhibitor | – | 5 µM | remaining activity | 96.6% |
| CC1(C)NC(=O)c2[nH]c3c(Cl)c(Cl)ccc3c2C1C#N (centres unmarked) | thermal stability | – | DSF | 10 µM | ΔTm | -0.6 °C |
| CC(=O)C1=C(C)N(c2cccc(C(F)(F)F)c2)C(=O)N[C@@H]1c1ccc(C#N)nc1 | cell-free assay | – | competition with immobilised ligand | 1 µM | remaining binding | 97.5% |
| Cn1c2c(Cl)c(Cl)ccc2c2cc[nH]c(=O)c21 | thermal stability | – | DSF | 10 µM | ΔTm | 0.8 °C |
| Cn1nc(C(=O)NCc2ccc(C(=O)O)cc2)cc1-c1ccc2[nH]ccc2c1 | cell-free assay | – | competition with immobilised ligand | 0.1 µM | remaining binding | 80% |
| CC(C)(C)c1nc(-c2cccc(NS(=O)(=O)c3c(F)cccc3F)c2F)c(-c2ccnc(N)n2)s1 | enzyme activity | inhibitor | radiometric | 1 µM | remaining activity | 105% |
